Results taken from ChEMBL document CHEMBL4145447, “4-arylamidobenzyl substituted 5-bromomethylene-2(5H)-furanones for chronic bacterial infection” (Eur J Med Chem, 2018).

Assays:
[1] = test system: Pseudomonas aeruginosa PAO1; test: Inhibition of Pseudomonas aeruginosa PAO1 GFP-fused quorum sensing rhlA at 10 uM measured every 15 mins up to 12 hrs by GFP reporter gene assay relative to control
Outline: (§1)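 GFP reporter strains of P. aeruginosa PAO1 (lasB-, rhlA- or pqsA-promoter fused to unstable gfp(ASV)) grown overnight in LB at 37 °C, 200 rpm, 18 h, then diluted 1:100. Culture mixed 1:1 with compound diluted in LB from 10 mM DMSO stock (0.1% DMSO final). Fluorescence (ex 485/em 528 nm) read every 15 min at 37 °C for ≥12 h.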

[2] = target: T1, Anthranilate--CoA ligase (Pseudomonas aeruginosa (strain ATCC 15692 / DSM 22644 / CIP 104116 /JCM 14847 / LMG 12228 / 1C / PRS 101 / PAO1)) (UniProt Q9I4X3); test: Inhibition of Pseudomonas aeruginosa PAO1 GFP-fused quorum sensing pqsA at 10 uM measured every 15 mins up to 12 hrs by GFP reporter gene assay relative to control; outline: as §1
T1 sequence (whole entry): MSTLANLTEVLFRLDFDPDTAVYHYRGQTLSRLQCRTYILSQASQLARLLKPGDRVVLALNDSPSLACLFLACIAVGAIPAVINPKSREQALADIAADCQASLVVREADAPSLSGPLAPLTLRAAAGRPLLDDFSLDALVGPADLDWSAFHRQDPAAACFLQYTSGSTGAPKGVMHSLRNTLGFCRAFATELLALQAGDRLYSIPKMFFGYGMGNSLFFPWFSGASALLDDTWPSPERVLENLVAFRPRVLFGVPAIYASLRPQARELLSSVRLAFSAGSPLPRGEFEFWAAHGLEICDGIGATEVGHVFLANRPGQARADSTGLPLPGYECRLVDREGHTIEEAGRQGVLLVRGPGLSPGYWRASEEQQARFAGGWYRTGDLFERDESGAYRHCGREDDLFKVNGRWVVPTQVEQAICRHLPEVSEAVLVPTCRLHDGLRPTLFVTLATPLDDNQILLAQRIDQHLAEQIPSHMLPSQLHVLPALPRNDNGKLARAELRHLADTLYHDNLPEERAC

[3] = test system: RAW264.7; test: Anti-inflammatory activity in mouse RAW264.7 cells assessed as inhibition of LPS-induced NO production at 10 uM preincubated for 2 hrs followed by LPS stimulation and measured after 48 hrs by Griess method relative to control; format: functional
Outline: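 RAW264.7 cells seeded at 5 × 10^4/well and cultured 18 h, then given 10 µM compound plus LPS 100 ng/mL for 48 h at 37 °C. Supernatant mixed 1:1 with Griess reagent (1% sulfanilamide, 0.1% naphthylethylenediamine in 5% phosphoric acid) for 10 min; nitrite read at OD540.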

[4] = target: Elastase (Pseudomonas aeruginosa (strain ATCC 15692 / PAO1 / 1C / PRS 101 / LMG12228)) (UniProt P14756); test: Inhibition of Pseudomonas aeruginosa PAO1 GFP-fused quorum sensing lasB at 10 uM measured every 15 mins up to 12 hrs by GFP reporter gene assay relative to control; outline: as §1
[5] = test system: Mus musculus; test: Anti-inflammatory activity in LPS-induced sepsis shock mouse model assessed as survival rate at 1 mg/kg, iv pretreated daily for 5 days followed LPS treatment on day 5 at 1 hr post last dose and measured after 7 days relative to control; format: functional
Outline: (§2)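 Male SPF mice, randomly grouped, dosed i.v. with compound dissolved in DMSO and diluted in physiological saline; vehicle group given a similar volume. LPS was injected on day 5, 1 h after the last administration. Survival was recorded every 12 h for 7 days after LPS, with 11 animals per group per figure legend.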

[6] = test system: RAW264.7; test: Anti-inflammatory activity in mouse RAW264.7 cells assessed as inhibition of LPS-induced IL-6 production by measuring IL-6 level at 10 uM preincubated for 2 hrs followed by LPS stimulation and measured after 24 hrs by ELISA (reference value: 407.6 +/- 16.7 pg/ml)
[7] = test system: RAW264.7; test: Anti-inflammatory activity in mouse RAW264.7 cells assessed as inhibition of LPS-induced TNF-alpha production by measuring TNF-alpha level at 10 uM preincubated for 2 hrs followed by LPS stimulation and measured after 6 hrs by ELISA (reference value: 11922 +/- 628.4 pg/ml); format: functional
[8] = test system: RAW264.7; test: Anti-inflammatory activity in mouse RAW264.7 cells assessed as inhibition of LPS-induced IL-6 production by measuring […] level at 10 uM preincubated for 2 hrs followed by LPS stimulation and measured after 6 hrs by ELISA (reference value: 94.6 +/- 5.9 pg/ml); format: functional
[9] = test system: Mus musculus; test: Anti-inflammatory activity in LPS-induced sepsis shock mouse model assessed as survival rate at 20 mg/kg, iv pretreated daily for 5 days followed LPS treatment on day 5 at 1 hr post last dose and measured after 7 days relative to control; format: functional; outline: as §2
[10] = test system: RAW264.7; test: Anti-inflammatory activity in mouse RAW264.7 cells assessed as inhibition of LPS-induced TNF-alpha production by measuring TNF-alpha level at 10 uM preincubated for 2 hrs followed by LPS stimulation and measured after 24 hrs by ELISA (reference value: 24216 +/- 498.7 pg/ml); format: functional
[11] = Cytotoxicity against mouse RAW264.7 cells assessed as cell viability at 10 uM after 48 hrs by MTT assay relative to control; format: cell-based; settings: read-out: Activity
Outline: (§3)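 MTT viability: RAW264.7 cells (4 × 10^4/well) in DMEM + 10% FBS exposed to compounds diluted in DMEM for 48 h. MTT 0.5 mg/mL added for 4 h in the dark, formazan dissolved in DMSO, read at 570 nm. Viability = treated/medium-only control × 100; three independent experiments.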

[12] = test system: RAW264.7; test: Anti-inflammatory activity in mouse RAW264.7 cells assessed as inhibition of LPS-induced TNF-alpha production by measuring TNF-alpha level at 10 uM preincubated for 2 hrs followed by LPS stimulation and measured after 12 hrs by ELISA (reference value: 21561.3 +/- 857 pg/ml); format: functional
[13] = test system: RAW264.7; test: Anti-inflammatory activity in mouse RAW264.7 cells assessed as inhibition of LPS-induced IL-6 production by measuring […] level at 10 uM preincubated for 2 hrs followed by LPS stimulation and measured after 12 hrs by ELISA (reference value: 175.2 +/- 10.2 pg/ml); format: functional
[14] = Cytotoxicity against mouse RAW264.7 cells assessed as cell viability at 5 uM after 48 hrs by MTT assay relative to control; format: cell-based; settings: read-out: Activity; outline: as §3

Sequence of Elastase (Pseudomonas aeruginosa (strain ATCC 15692 / PAO1 / 1C / PRS 101 / LMG12228)) (P14756 198-498 limits assumed): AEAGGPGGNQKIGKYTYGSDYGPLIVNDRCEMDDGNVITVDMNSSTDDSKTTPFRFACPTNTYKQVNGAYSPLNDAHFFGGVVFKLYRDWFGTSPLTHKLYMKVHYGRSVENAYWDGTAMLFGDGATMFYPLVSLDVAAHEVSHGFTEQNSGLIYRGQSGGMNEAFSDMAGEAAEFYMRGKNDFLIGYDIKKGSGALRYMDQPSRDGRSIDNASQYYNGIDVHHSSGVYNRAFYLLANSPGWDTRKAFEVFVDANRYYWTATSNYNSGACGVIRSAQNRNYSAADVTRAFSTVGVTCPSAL

| Structure (SMILES) | inhibition [1] | inhibition [2] | inhibition [4] | inhibition at 10 µM [3] | other results |
| --- | --- | --- | --- | --- | --- |
| COc1ccc(CC(=O)Nc2ccc(CC3=CC(=O)OC3=C(Br)Br)cc2)cc1 | 13.8% | 20.6% | 11.8% | 25.2% |  |
| CN(CCOc1ccc(CC2SC(=O)NC2=O)cc1)c1ccccn1 (stereo not given) [ROSIGLITAZONE] | 15.5% | 9.19% | 7.43% | 16.6% | survival at 1 mg/kg [5]: 36.5%; Activity [6]: 345.6 pg/mL; Activity [7]: 11311.3 pg/mL; Activity [8]: 64.8 pg/mL; survival at 20 mg/kg [9]: 45.5%; Activity [10]: 22226 pg/mL; viability at 48 h, 10 µM [11]: 99%; Activity [12]: 20616 pg/mL; Activity [13]: 140 pg/mL |
| COc1ccc(CC(=O)Nc2ccc(CC3=CC(=O)OC3=CBr)cc2)cc1 | 11.8% | 26.4% | 14.8% | 39.3% |  |
| COc1cc(CC(=O)Nc2ccc(CC3=CC(=O)OC3=CBr)cc2)cc(OC)c1OC | 5.57% | 20.3% | 8.53% | 34.3% |  |
| COc1cc(CC(=O)Nc2ccc(CC3=CC(=O)OC3=C(Br)Br)cc2)cc(OC)c1OC | 7.66% | 19.5% | 9.79% | 21.2% |  |
| O=C(Cc1c(Cl)cccc1Cl)Nc1ccc(CC2=CC(=O)OC2=CBr)cc1 | 15.2% | 17.6% | 16.9% | 66.6% |  |
| Cc1ccc(CC(=O)Nc2ccc(CC3=CC(=O)OC3=CBr)cc2)cc1 | 18.2% | 29.8% | 19% | 29.4% |  |
| COc1ccc2c(c1)c(CC(=O)O)c(C)n2C(=O)c1ccc(Cl)cc1 [INDOMETHACIN] |  |  |  | 29.4% | Activity [6]: 286.6 pg/mL; Activity [7]: 10850 pg/mL; Activity [8]: 59.6 pg/mL; Activity [10]: 20772 pg/mL; Activity [12]: 19664 pg/mL; Activity [13]: 120.7 pg/mL |
| O=C1C=C(Cc2ccc(NC(=O)c3ccco3)cc2)C(=CBr)O1 | 13.6% | 20.4% | 17.3% | 59.9% |  |
| O=C1C=C(Br)/C(=C/Br)O1 | 24% | 20.2% | 21.4% |  |  |
| O=C1C=C(Cc2ccc(NC(=O)c3cccs3)cc2)C(=CBr)O1 | 23.9% | 20.3% | 10.2% | 54.2% |  |
| O=C(Cc1ccc(Br)cc1)Nc1ccc(CC2=CC(=O)OC2=CBr)cc1 | 17.2% | 40.8% | 24.9% | 64.9% |  |
| O=C(Nc1ccccc1)c1cc([N+](=O)[O-])ccc1Cl |  |  |  |  | viability at 48 h, 5 µM [14]: 99.1% |

The next lines start with results.

| inhibition [1] | inhibition [2] | inhibition [4] | Structure (SMILES) | inhibition at 10 µM [3] | other results |
| --- | --- | --- | --- | --- | --- |
| 19.2% | 19.3% | 19.1% | O=C(Cc1c(Cl)cccc1Cl)Nc1ccc(CC2=CC(=O)OC2=C(Br)Br)cc1 | 53.5% |  |
| 20.2% | 28.2% | 21.2% | O=C1C=C(Cc2ccc(NC(=O)c3ccccc3)cc2)C(=C(Br)Br)O1 | 30.3% |  |
| 19.6% | 26.4% | 20% | O=C1C=C(Cc2ccc(NC(=O)c3cccs3)cc2)C(=C(Br)Br)O1 | 39.9% |  |
| 17.3% | 25.8% | 18% | O=C(Cc1ccccc1)Nc1ccc(CC2=CC(=O)OC2=CBr)cc1 | 59.5% |  |
| 12.9% | 21.9% | 5.03% | COc1ccc(/C=C/C(=O)Nc2ccc(CC3=CC(=O)OC3=C(Br)Br)cc2)cc1 | 44.3% |  |
| 10.6% | 24.3% | 12.2% | COc1ccc(C=CC(=O)Nc2ccc(CC3=CC(=O)O/C3=C/Br)cc2)cc1 | 61% |  |
| 19.2% | 24.8% | 19.2% | O=C(Cc1ccccc1)Nc1ccc(CC2=CC(=O)OC2=C(Br)Br)cc1 | 44.1% |  |
| 18.1% | 16.2% | 9.48% | O=C(/C=C/c1ccccc1)Nc1ccc(CC2=CC(=O)OC2=C(Br)Br)cc1 | 54.4% |  |
| 19.5% | 22.9% | 11% | O=C(CCc1ccccc1)Nc1ccc(CC2=CC(=O)OC2=C(Br)Br)cc1 | 48.1% |  |
| 20% | 27.9% | 10.4% | O=C(Cc1ccc(Br)cc1)Nc1ccc(CC2=CC(=O)OC2=C(Br)Br)cc1 | 50.7% |  |
| 15.2% | 20.6% | 14.9% | O=C(CCc1ccccc1)Nc1ccc(CC2=CC(=O)OC2=CBr)cc1 | 64.8% |  |
| 16.4% | 24.5% | 14.2% | Cc1ccc(CC(=O)Nc2ccc(CC3=CC(=O)OC3=C(Br)Br)cc2)cc1 | 19% |  |
| 15.9% | 20% | 9.49% | O=C(Cc1ccc(F)cc1)Nc1ccc(CC2=CC(=O)OC2=C(Br)Br)cc1 | 59.2% |  |
| 17.2% | 34.5% | 16.1% | O=C1C=C(Cc2ccc(NC(=O)c3ccccc3)cc2)C(=CBr)O1 | 46.2% |  |
| 23.6% | 34.6% | 22.9% | O=C1C=C(Cc2ccc(NC(=O)c3ccco3)cc2)C(=C(Br)Br)O1 | 44.5% |  |
